According to ChEMBL document CHEMBL1687889, “Antitumor agents. 284. New desmosdumotin B analogues with bicyclic B-ring as cytotoxic and antitubulin agents” (J Med Chem, 2011):
Calls of active or inactive are those of the source. No cut-off for these calls is given here.

Legend:
[1] = Antiproliferative activity against human KBVIN cells after 3 days by sulforhodamine B assay; assay type: functional; conditions: 72 h
Summary of the method: (§1)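 Cells grown in RPMI-1640 with 25 mM HEPES, 0.25% sodium bicarbonate, 10% FBS and 100 μg/mL kanamycin. Exposed to compound for 3 days, with at most 0.5% v/v DMSO. Attached cells fixed in cold 50% TCA, stained with 0.4% sulforhodamine B, and the bound dye solubilized. A562 read. GI50 is the concentration giving a 50% absorbance drop versus untreated cells.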

HepG2 [2] = assay: Antiproliferative activity against human HepG2 cells after 3 days by sulforhodamine B assay; assay type: functional; conditions: HepG2, 72 h
Summary of the method: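 Sulforhodamine B assay over 3 days in culture, with at most 0.5% v/v DMSO. Attached cells fixed in cold 50% TCA, stained with 0.4% SRB, and the dye solubilized. Absorbance read at 562 nm. GI50 is the concentration causing a 50% fall in absorbance relative to untreated cells.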

HCT-8 [3] = assay: Antiproliferative activity against human HCT8 cells after 3 days by sulforhodamine B assay; assay type: functional; conditions: HCT-8, 72 h; summary of the method: as §1
PC-3 [4] = assay: Antiproliferative activity against human PC3 cells after 3 days by sulforhodamine B assay; assay type: functional; conditions: PC-3, 72 h
KB [5] = assay: Antiproliferative activity against human KB cells after 3 days by sulforhodamine B assay; assay type: functional; conditions: 72 h; summary of the method: as §1
DU-145 = assay: Antiproliferative activity against human DU145 cells after 3 days by sulforhodamine B assay; assay type: functional; conditions: DU-145, 72 h
A549 [6] = assay: Antiproliferative activity against human A549 cells after 3 days by sulforhodamine B assay; assay type: functional; conditions: A549, 72 h; summary of the method: as §1
[7] = Displacement of [3H]colchicine from tubulin at 5 uM for 10 mins
Summary of the method: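 1.0 μM tubulin incubated with 5.0 μM [3H]colchicine and 5.0 μM inhibitor for 10 min at 37 °C, when control samples reach about 40–60% of maximal colchicine binding. Result given as percent inhibition of colchicine binding.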

MCF7 [8] = assay: Antiproliferative activity against human MCF7 cells after 3 days by sulforhodamine B assay; assay type: functional; conditions: MCF7, 72 h
A549 [9] = assay: Inhibition of spindle formation in human A549 cells after 24 hs by DAPI staining; assay type: functional, cell-based
Summary of the method: (§2)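 A549 cells held in chamber slides 12 h, then exposed to compound (0.1 nM) or DMSO for 24 h at 37 °C; fixed in 4% paraformaldehyde/PBS, permeabilized with 0.5% Triton X-100, stained with anti-α-tubulin monoclonal plus FITC secondary and DAPI for nuclei; microtubules and mitotic spindles scored by fluorescence microscopy. Comparators: colchicine 100 nM, paclitaxel 1.5 nM, doxorubicin 500 nM.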

A549 [10] = assay: Inhibition of microtubule polymerization in human A549 cells after 24 hs by immunofluorescence staining; assay type: cell-based; summary of the method: as §2
[11] = Inhibition of tubulin assembly after 20 mins by turbidimetric assay
Summary of the method: (§3)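 Turbidimetry at 350 nm. 10 μM (1.0 mg/mL) tubulin preincubated with compound for 15 min at 30 °C without GTP, then chilled, and 0.4 mM GTP added. Turbidity followed for 20 min at 30 °C after a temperature jump from 0 °C. IC50 is the concentration halving the turbidity increase relative to control.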

HepG2 [12] = assay: Antiproliferative activity against human HepG2 cells at 20 ug/ml after 3 days by sulforhodamine B assay; assay type: functional, cell-based
[13] = Binding affinity to tubulin at 40 uM
MCF7 [14] = assay: Antiproliferative activity against human MCF7 cells at 20 ug/ml after 3 days by sulforhodamine B assay; assay type: functional, cell-based
HCT-8 [15] = assay: Antiproliferative activity against human HCT8 cells at 20 ug/ml after 3 days by sulforhodamine B assay; assay type: functional, cell-based
KB [16] = assay: Antiproliferative activity against human KB cells at 20 ug/ml after 3 days by sulforhodamine B assay; assay type: functional, cell-based
PC-3 [17] = assay: Antiproliferative activity against human PC3 cells at 20 ug/ml after 3 days by sulforhodamine B assay; assay type: functional, cell-based
A549 [18] = assay: Antiproliferative activity against human A549 cells at 20 ug/ml after 3 days by sulforhodamine B assay; assay type: functional, cell-based
KBVIN = assay: Antiproliferative activity against human KBVIN cells at 20 ug/ml after 3 days by sulforhodamine B assay; assay type: functional, cell-based
[19] = Partial inhibition of tubulin assembly after 20 mins at 4 uM by turbidimetric assay; summary of the method: as §3

Row | Structure (SMILES) | GI50 [1] | GI50 (HepG2 [2]) | GI50 (HCT-8 [3]) | GI50 (PC-3 [4]) | GI50 (KB [5]) | GI50 (DU-145) | GI50 (A549 [6]) | Activity (HepG2 [12]) | Activity (MCF7 [14]) | Activity (HCT-8 [15]) | Activity (KB [16]) | Activity (PC-3 [17]) | Activity (A549 [18]) | also measured
1 | CCC1=C(O)c2c(oc(-c3sc4ccccc4c3C)cc2=O)C(CC)(CC)C1=O | > 25 µM | > 25 µM | > 25 µM | > 25 µM | > 25 µM | > 25 µM | > 25 µM |  |  |  |  |  |  | 
2 | CCC1=C(O)c2c(oc(-c3csc4ccccc34)cc2=O)C(CC)(CC)C1=O | 0.07 µM | 0.13 µM | 0.13 µM | 0.16 µM | 0.08 µM |  | 0.06 µM |  |  |  |  |  |  | inhibition [7]: 78%; GI50 (MCF7 [8]): 0.11 µM; inhibition (A549 [9]): Active; inhibition (A549 [10]): Active; IC50 ([11]; read-out: IC50): 2 µM
3 | CCC1=C(O)c2c(oc(-c3ccccc3)cc2=O)C(CC)(CC)C1=O [6,8,8-TRIETHYL DESMOSDUMOTIN B] | 1.07 µM |  |  |  |  |  |  | inactive | inactive | inactive | inactive | inactive | inactive | Activity [13]: inactive; IC50 [11]: Not Active
4 | CCC1=C(O)c2c(oc(-c3csc4ccc(Br)cc34)cc2=O)C(CC)(CC)C1=O | 10.6 µM | 30.6 µM | 42.2 µM | 38 µM | 26.4 µM | 31.7 µM | 42.2 µM |  |  |  |  |  |  | 
5 | CCC1=C(O)c2c(oc(-c3c(O)ccc4sccc34)cc2=O)C(CC)(CC)C1=O | 0.78 µM | 1.02 µM | 3.66 µM | 21.5 µM | 0.76 µM | 1.12 µM | 3.17 µM |  |  |  |  |  |  | inhibition [7]: 52%; IC50 ([11]; read-out: IC50): 3.4 µM
6 | CCC1=C(O)c2c(oc(-c3ccc(OC)c4ccc(OC)cc34)cc2=O)C(CC)(CC)C1=O |  |  |  |  |  |  |  | inactive | inactive | inactive | inactive | inactive | inactive | Activity (KBVIN): inactive
7 | CCC1=C(O)c2c(oc(-c3cccc4ccccc34)c(Br)c2=O)C(CC)(CC)C1=O | 12 µM |  | 13.9 µM |  | 6.41 µM |  | 25.6 µM | inactive |  |  |  | inactive |  | GI50 (MCF7 [8]): 24.6 µM
8 | CCC1=C(O)c2c(oc(-c3cccc4ccsc34)cc2=O)C(CC)(CC)C1=O | 0.94 µM | 1.9 µM | 11.2 µM | 3.81 µM | 2.49 µM | 0.74 µM | 5.84 µM |  |  |  |  |  |  | 
9 | CCC1=C(O)c2c(oc(-c3ccc4ccccc4c3)cc2=O)C(CC)(CC)C1=O | 1.16 µM | 1.55 µM | 1.29 µM | 2.58 µM | 1.03 µM |  | 1.16 µM |  |  |  |  |  |  | inhibition [7]: 29%; GI50 (MCF7 [8]): 1.42 µM; inhibition [19]: Active
10 | COc1cc2c(c(OC)c1OC)-c1ccc(OC)c(=O)cc1[C@@H](NC(C)=O)CC2 |  |  |  |  |  |  |  |  |  |  |  |  |  | inhibition (A549 [9]): Active; inhibition (A549 [10]): Active
11 | CCC1=C(O)c2c(oc(-c3c(OC)c(OC)cc4ccccc34)cc2=O)C(CC)(CC)C1=O | 35.7 µM |  |  |  |  |  |  |  |  | inactive | inactive |  | inactive | 
12 | CCC1=C(O)c2c(oc(-c3csc4ccc(C)cc34)cc2=O)C(CC)(CC)C1=O | > 98 µM | > 98 µM | 93.1 µM | > 98 µM | 53.9 µM | > 98 µM | > 98 µM |  |  |  |  |  |  | 
13 | CC1=C(O)C(C)(C)c2oc(-c3ccccc3)cc(=O)c2C1=O [DESMOTUMOTIN B] | 13.5 µM |  |  |  |  |  |  | inactive | inactive | inactive | inactive | inactive | inactive | 
14 | CCC1=C(O)c2c(oc(-c3cccc4c3oc3ccccc34)cc2=O)C(CC)(CC)C1=O |  |  |  |  |  |  |  | inactive | inactive | inactive | inactive | inactive | inactive | Activity (KBVIN): inactive
15 | CCC1=C(O)c2c(oc(-c3c(C)sc4ccccc34)cc2=O)C(CC)(CC)C1=O | 0.76 µM | 2.03 µM | 2.7 µM | 90.7 µM | 0.61 µM | 3.92 µM | 1.35 µM |  |  |  |  |  |  | inhibition [7]: 38%; IC50 ([11]; read-out: IC50): 3.4 µM
16 | CCC1=C(O)c2c(oc(-c3ccc4sccc4c3)cc2=O)C(CC)(CC)C1=O | > 25 µM | > 25 µM | > 25 µM | > 25 µM | 11.2 µM | 10.4 µM | > 25 µM |  |  |  |  |  |  | 
17 | CCC1=C(O)c2c(oc(-c3c4ccccc4cc4ccccc34)cc2=O)C(CC)(CC)C1=O |  |  |  |  |  |  |  | inactive | inactive | inactive | inactive | inactive | inactive | Activity (KBVIN): inactive
18 | CCC1=C(O)c2c(oc(-c3cc4ccccc4o3)cc2=O)C(CC)(CC)C1=O | 14.6 µM | 15.1 µM | 5.82 µM | 5.82 µM | 14.8 µM |  | 17.2 µM |  | inactive |  |  |  |  | 
19 | CCC1=C(O)c2c(oc(-c3ccc4c(c3)c3ccccc3n4CC)cc2=O)C(CC)(CC)C1=O |  |  |  |  |  |  |  | inactive | inactive | inactive | inactive | inactive | inactive | Activity (KBVIN): inactive
20 | CCC1=C(O)c2c(oc(-c3c(OC)ccc4sccc34)cc2=O)C(CC)(CC)C1=O | 11.1 µM | 24.8 µM | 19.6 µM | 51.9 µM | 11.3 µM | 21.5 µM | 66 µM |  |  |  |  |  |  | 
21 | CCCC1=C(O)c2c(oc(-c3cccc4ccccc34)cc2=O)C(CCC)(CCC)C1=O |  |  | 23.3 µM | 17.4 µM | 18.6 µM |  | 23.3 µM | inactive | inactive |  |  |  |  | 
